{
  "source": "ChEMBL document CHEMBL4138195",
  "about": "“Discovery of novel propargylamine-modified 4-aminoalkyl imidazole substituted pyrimidinylthiourea derivatives as multifunctional agents for the treatment of Alzheimer's disease” (Eur J Med Chem, 2018)",
  "key": {"[1]": {"assay": "Antioxidant activity assessed as trolox equivalent of AAPH radical scavenging activity preincubated for 10 mins followed by AAPH addition measured every 2 mins for 180 mins by ORAC-FL assay", "assay_type": "functional", "method_in_brief": "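Compound at 20 µM (diluted from 10 mM DMSO stock in 75 mM phosphate, pH 7.4) with fluorescein (0.117 µM diluted) for 10 min at 37 °C, then AAPH (40 mM solution) added. Fluorescence (ex 485/em 535) read every 2 min for 180 min. […] Triplicate wells, ≥3 runs.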"}, "Homo sapiens": {"organism": "Homo sapiens", "assay": "Selectivity index, ratio of IC50 for recombinant human MAOA to IC50 for recombinant human MAOB", "method_in_brief": "(§1)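 Recombinant human MAO-A (12.5 µg/mL) or MAO-B (75 µg/mL) preincubated 15 min at 37 °C with compound (diluted from 10 mM DMSO stock in 50 mM KH2PO4, pH 7.4). Amplex Red working solution added: 2 mM p-tyramine (MAO-A) or benzylamine (MAO-B), 2 U/mL HRP. After 15 min at 37 °C, fluorescence read (ex 545/em 590), background from enzyme-free wells subtracted.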"}, "[2]": {"target": "Butyrylcholinesterase (Rattus norvegicus) (UniProt Q9JKC1)", "sequence (Q9JKC1 as listed by the source)": "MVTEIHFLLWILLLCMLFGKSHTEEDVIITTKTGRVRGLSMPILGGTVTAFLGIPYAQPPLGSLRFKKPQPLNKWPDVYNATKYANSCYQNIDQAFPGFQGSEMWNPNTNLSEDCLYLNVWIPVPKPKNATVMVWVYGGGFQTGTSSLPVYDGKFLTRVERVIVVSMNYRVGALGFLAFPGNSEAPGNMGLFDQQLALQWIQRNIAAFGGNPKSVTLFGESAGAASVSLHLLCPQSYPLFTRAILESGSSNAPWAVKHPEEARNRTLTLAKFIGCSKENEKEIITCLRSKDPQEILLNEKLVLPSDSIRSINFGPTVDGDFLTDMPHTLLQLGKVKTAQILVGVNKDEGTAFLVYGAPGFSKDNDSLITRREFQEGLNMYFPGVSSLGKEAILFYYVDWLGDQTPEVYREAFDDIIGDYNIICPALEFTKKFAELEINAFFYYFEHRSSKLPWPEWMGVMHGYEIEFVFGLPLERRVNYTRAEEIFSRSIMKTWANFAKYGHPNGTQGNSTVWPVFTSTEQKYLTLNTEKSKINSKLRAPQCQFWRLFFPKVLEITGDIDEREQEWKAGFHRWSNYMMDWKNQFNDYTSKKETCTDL", "assay": "Inhibition of BuChE in rat serum at 40 uM using butyrylthiocholine iodide as substrate after 20 mins by Ellman's method"}, "[3]": {"assay": "Inhibition of Cu2+-mediated amyloid beta (1 to 42) (unknown origin) aggregation at 50 uM after 24 hrs by dot blot assay"}, "[4]": {"target": "Amyloid-beta precursor protein (Homo sapiens) (UniProt P05067)", "sequence (P05067 whole entry)": "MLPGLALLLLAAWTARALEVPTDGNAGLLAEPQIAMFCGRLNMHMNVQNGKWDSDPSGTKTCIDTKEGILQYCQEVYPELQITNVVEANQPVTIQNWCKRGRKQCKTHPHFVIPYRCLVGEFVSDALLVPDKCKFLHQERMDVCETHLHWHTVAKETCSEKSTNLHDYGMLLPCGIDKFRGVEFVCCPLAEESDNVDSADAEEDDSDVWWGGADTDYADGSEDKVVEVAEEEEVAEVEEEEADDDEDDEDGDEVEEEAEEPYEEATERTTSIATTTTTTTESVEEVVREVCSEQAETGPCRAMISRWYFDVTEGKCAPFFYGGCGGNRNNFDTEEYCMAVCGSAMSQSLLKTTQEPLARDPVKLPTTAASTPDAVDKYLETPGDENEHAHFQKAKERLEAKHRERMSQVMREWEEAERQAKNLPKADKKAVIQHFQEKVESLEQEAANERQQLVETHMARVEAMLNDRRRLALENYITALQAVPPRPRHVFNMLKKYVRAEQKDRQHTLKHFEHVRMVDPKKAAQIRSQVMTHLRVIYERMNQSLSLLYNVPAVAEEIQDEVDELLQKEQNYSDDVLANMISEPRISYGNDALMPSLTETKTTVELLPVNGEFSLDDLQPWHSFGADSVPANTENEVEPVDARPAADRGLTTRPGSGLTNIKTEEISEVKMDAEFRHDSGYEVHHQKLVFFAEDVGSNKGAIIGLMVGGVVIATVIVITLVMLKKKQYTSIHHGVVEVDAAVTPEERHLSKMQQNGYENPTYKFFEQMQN", "assay": "Inhibition of amyloid beta (1 to 42) peptide (unknown origin) self aggregation-induced cytotoxicity in E17 Sprague-Dawley rat primary cortical neurons assessed as neuroprotective activity by measuring increase in cell viability at 1 uM after 24 hrs by MTT assay", "method_in_brief": "(§2)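 Rat E17 primary cortical neurons after 9 days in culture. Aβ1-42 samples, prepared as for the dot blot (± Cu2+, ± compound), added to the cultures at 1 µM for 24 h. Viability by MTT, normalized to the vehicle group. EGCG and clioquinol as positive controls.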"}, "Mus musculus [5]": {"test_system": "Mus musculus", "assay": "Reversal of scopolamine-induced dementia in ICR mouse assessed as decrease in frequent error incidences at 30 mg/kg, po administered 40 mins prior to scopolamine-challenge by water maze test", "assay_type": "functional, organism-based", "method_in_brief": "(§3)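 Test compound as HCl salt, 30 mg/kg intragastric, given 40 min before scopolamine (4.5 mg/kg i.p.), which was given 20 min before the water maze. Escape latency and errors (entries into no-exit paths) recorded; mean ± SEM.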"}, "Mus musculus [6]": {"test_system": "Mus musculus", "assay": "Reversal of scopolamine-induced dementia in ICR mouse assessed as decrease in escape latency time at 30 mg/kg, po administered 40 mins prior to scopolamine-challenge by water maze test", "assay_type": "functional, organism-based", "method_in_brief": "as §3"}, "[7]": {"assay": "Inhibition of Cu2+-induced amyloid beta (1 to 42 residues) (unknown origin) aggregation assessed as reduction in amyloid beta fibril load at 50 uM after 24 hrs by phosphotungstic acid staining-based transmission electron microscopic method", "method_in_brief": "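Aβ1-42 (25 µM) ± CuCl2 (25 µM) ± compound (50 µM) in HEPES/NaCl pH 6.6, incubated 24 h at 37 °C. Aliquots placed on carbon-coated copper grids for 30 min, stained 20 s with 2% phosphotungstic acid, imaged by TEM. Clioquinol as comparator.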"}, "Acetylcholinesterase": {"target": "T1, Acetylcholinesterase (Rattus norvegicus, UniProt P37136)", "T1 sequence (P37136 whole entry)": "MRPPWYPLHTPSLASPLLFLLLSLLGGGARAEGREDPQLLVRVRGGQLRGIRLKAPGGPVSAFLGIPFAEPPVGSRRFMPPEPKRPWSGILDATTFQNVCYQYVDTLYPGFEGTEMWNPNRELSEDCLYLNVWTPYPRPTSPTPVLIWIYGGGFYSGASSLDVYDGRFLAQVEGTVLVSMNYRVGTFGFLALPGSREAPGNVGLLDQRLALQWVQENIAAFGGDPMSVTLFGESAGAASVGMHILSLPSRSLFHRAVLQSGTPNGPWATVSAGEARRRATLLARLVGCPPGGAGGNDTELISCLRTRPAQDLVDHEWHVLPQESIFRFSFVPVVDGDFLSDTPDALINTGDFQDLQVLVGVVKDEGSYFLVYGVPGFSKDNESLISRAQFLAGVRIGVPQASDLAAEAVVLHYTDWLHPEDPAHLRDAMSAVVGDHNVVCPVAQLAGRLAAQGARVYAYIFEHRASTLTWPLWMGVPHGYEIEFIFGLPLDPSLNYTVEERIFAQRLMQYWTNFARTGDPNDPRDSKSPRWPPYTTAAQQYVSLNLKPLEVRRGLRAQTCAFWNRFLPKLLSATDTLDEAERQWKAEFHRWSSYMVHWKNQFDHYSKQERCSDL", "assay": "Inhibition of AChE in rat cortex homogenate using acetylthiocholine iodide as substrate after 20 mins by Ellman's method"}, "[8]": {"target": "T2, Amine oxidase [flavin-containing] A (Homo sapiens, UniProt P21397)", "T2 sequence (P21397 whole entry)": "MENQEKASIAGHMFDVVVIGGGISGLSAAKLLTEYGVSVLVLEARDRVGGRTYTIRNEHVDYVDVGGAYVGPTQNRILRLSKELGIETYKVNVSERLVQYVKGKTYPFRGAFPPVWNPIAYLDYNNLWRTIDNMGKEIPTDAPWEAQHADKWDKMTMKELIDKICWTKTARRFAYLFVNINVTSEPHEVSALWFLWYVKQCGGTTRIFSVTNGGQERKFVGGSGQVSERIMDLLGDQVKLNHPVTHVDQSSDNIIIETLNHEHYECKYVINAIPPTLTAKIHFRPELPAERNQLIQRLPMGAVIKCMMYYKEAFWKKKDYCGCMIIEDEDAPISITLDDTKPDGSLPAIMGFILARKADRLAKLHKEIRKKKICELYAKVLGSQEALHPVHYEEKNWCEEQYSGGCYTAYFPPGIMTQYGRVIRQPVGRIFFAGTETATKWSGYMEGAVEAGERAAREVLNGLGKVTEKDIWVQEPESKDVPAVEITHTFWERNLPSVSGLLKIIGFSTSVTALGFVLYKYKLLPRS", "assay": "Inhibition of recombinant human MAOA at 50 uM using p-tyramine as substrate preincubated for 15 mins followed by substrate addition measured after 15 mins by Amplex red reagent based fluorescence assay", "settings": "0.25 h", "method_in_brief": "as §1"}, "[9]": {"assay": "Metal chelating activity assessed as compound-Fe3+ complex formation at 40 uM in presence of FeCl3 after 30 mins by UV-visible spectrophotometric analysis", "method_in_brief": "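UV–vis spectra (200–500 nm) of compound at 40 µM final, alone or with CuCl2, FeSO4, FeCl3 or ZnCl2 (20 µM final), after 30 min in 20 mM HEPES, 150 mM NaCl, pH 7.4, at room temperature.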"}, "in vitro": {"assay": "in vitro", "settings": "PAMPA"}, "[10]": {"assay": "Inhibition of Cu2+-mediated amyloid beta (1 to 42) peptide-induced cytotoxicity in E17 Sprague-Dawley rat primary cortical neurons assessed as neuroprotective activity by measuring increase in cell viability at 1 uM after 24 hrs by MTT assay", "method_in_brief": "as §2"}, "[11]": {"target": "T2, Amine oxidase [flavin-containing] A", "assay": "Inhibition of recombinant human MAOA using p-tyramine as substrate preincubated for 15 mins followed by substrate addition measured after 15 mins by Amplex red reagent based fluorescence assay"}},
  "note": "Calls of active or inactive are those of the source. No cut-off for these calls is given here.",
  "data": [
    {"smiles": "C#CCN(C)Cc1cn(-c2cc(NC(=S)NCC)ncn2)cn1", "values": [
      {"measurement": "Activity (umolequiv/umol)", "setting": "[1]", "value": 1.13},
      {"measurement": "Ratio IC50", "setting": "Homo sapiens", "value": "> 35"},
      {"measurement": "inhibition", "setting": "[2]", "value": 12.6, "unit": "%"},
      {"measurement": "inhibition", "setting": "[3]", "value": "Active"},
      {"measurement": "Activity", "setting": "[4]", "value": "inactive"},
      {"measurement": "Activity", "setting": "Mus musculus [5]", "value": "Active"},
      {"measurement": "Activity", "setting": "Mus musculus [6]", "value": "Active"},
      {"measurement": "inhibition", "setting": "[7]", "value": "Active"},
      {"measurement": "IC50", "setting": "Acetylcholinesterase", "value": 324, "unit": "nM"},
      {"measurement": "inhibition at 50 µM", "setting": "[8]", "value": 20.2, "unit": "%"},
      {"measurement": "Activity", "setting": "[9]", "value": "inactive"},
      {"measurement": "Papp at 12 h, 100 ug/ml", "setting": "in vitro", "value": 3.16, "unit": "×10⁻⁶ cm/s"},
      {"measurement": "Activity", "setting": "[10]", "value": "Active"},
      {"measurement": "IC50", "setting": "[11]", "value": "> 50000", "unit": "nM"}
    ]}
  ]
}
